The values below come from ChEMBL document CHEMBL4393708, “Pyridinylimidazoles as dual glycogen synthase kinase 3β/p38α mitogen-activated protein kinase inhibitors” (Eur J Med Chem, 2019).

Series [1] has as its target Rho-associated protein kinase 1 (Homo sapiens) (UniProt Q13464). Description: Inhibition of human recombinant ROCK1 at 1 uM using Ulight-RRRSLLE as substrate measured after 20 mins in presence of ATP by LANCE assay relative to control. The essentials: (§1)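 Kinase panel run by an outside provider (Eurofins Cerep) in a LANCE assay, single test concentration of 1 µM, results as percent inhibition.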
In general terms: TR-FRET usually uses a lanthanide donor and a delayed reading to cut background.

The next series deals with CYP2C9 (Homo sapiens, UniProt P11712). As to the kind of experiment: Inhibition of human recombinant CYP2C9 expressed in baculovirus infected insect cells using OOMR as substrate at 10 uM in presence of NADPH by fluorimetric analysis relative to control. Type of series: ADME. The settings on record: probe OOMR.
The target of a further series is Cytochrome P450 2C19 (Homo sapiens, UniProt P33261). As to the kind of experiment: Inhibition of human recombinant CYP2C19 expressed in baculovirus infected insect cells using EOMCC as substrate in presence of NADPH by fluorimetric analysis relative to control. The format is ADME. The settings on record: recombinant enzyme.
A short description of series [2]: Drug uptake in RjOrl:Swiss CD-1 mouse brain at 10 mg/kg, iv administered as single dose measured after 2 hrs by LC-MS analysis. The format is ADME, organism-based. To be noted: read-out: Drug uptake. The essentials: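 Adult male RjOrl:Swiss CD-1 mice got one intravenous dose of 10 mg/kg. Plasma was sampled at 10, 30 and 120 min. After the last sample the mice were sacrificed and brains dissected. Blood and brain samples were prepared and analysed by LC-MS for parent and sulfoxide metabolite; brain levels reported as ng/g.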

Series [3] deals with T1, Glycogen synthase kinase-3 beta (Homo sapiens, UniProt P49841). As to the kind of experiment: Competitive inhibition of human recombinant full length GSK3beta using YRRAAVPPSPSLSRHSSPHQ(pS)EDEEE as substrate preincubated with enzyme for 10 mins followed by substrate and 100 uM ATP addition measured after 60 mins by ADP-Glo luminescence assay. The essentials: (§2)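 Recombinant human GSK3β at 0.58 ng/µL with 0.2 µg/µL substrate G50-58; ATP at 25 µM, 100 µM or 500 µM, each as its line states. Compounds in serial dilutions were preincubated with kinase for 10 min at rt. Substrate/ATP was then added and the reaction ran 60 min at rt. ADP-Glo reagent 60 min, detection reagent 30 min, then luminescence read (500 ms integration).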
T1 sequence (P49841 whole entry): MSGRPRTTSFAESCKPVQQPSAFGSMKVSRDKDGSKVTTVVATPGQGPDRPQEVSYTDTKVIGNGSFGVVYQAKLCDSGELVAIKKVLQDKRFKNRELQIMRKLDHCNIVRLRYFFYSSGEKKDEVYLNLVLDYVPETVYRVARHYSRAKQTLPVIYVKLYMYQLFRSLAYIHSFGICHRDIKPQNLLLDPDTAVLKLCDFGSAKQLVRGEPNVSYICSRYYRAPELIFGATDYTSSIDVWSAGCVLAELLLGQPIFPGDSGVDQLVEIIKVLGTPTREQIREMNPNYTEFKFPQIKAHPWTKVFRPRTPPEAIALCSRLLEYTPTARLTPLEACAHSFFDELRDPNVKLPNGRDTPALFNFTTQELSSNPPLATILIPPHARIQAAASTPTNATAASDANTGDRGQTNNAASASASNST

The target in series [4] is Mitogen-activated protein kinase 1 (Homo sapiens) (UniProt P28482). Description: Inhibition of human recombinant ERK2 at 1 uM using Ulight-CFFKNIVTPRTPPPSQGK-amide as substrate measured after 15 mins in presence of ATP by LANCE assay relative to control. The essentials:
as §1

A short description of series [5]: Metabolic stability in human liver microsomes assessed as parent compound remaining after 20 mins by LC-MS analysis relative to control. The format is ADME, Microsome. The settings on record: read-out: Stability.
Series [6] concerns the target MAP kinase-interacting serine/threonine-protein kinase 2 (Homo sapiens) (UniProt Q9HBH9). Description: Inhibition of human recombinant MNK2 at 1 uM using CREBtide as substrate measured after 90 mins in presence of ATP by LANCE assay relative to control. The essentials:
as §1

The target of series [7] is Inhibitor of nuclear factor kappa-B kinase subunit alpha (Homo sapiens) (UniProt O15111). As to the kind of experiment: Inhibition of human recombinant IKKalpha at 1 uM using Ulight-IKappaB-alpha as substrate measured after 30 mins in presence of ATP by LANCE assay relative to control. In short, it runs like this: as §1
Series [8] addresses Tyrosine-protein kinase JAK3 (Homo sapiens) (UniProt P52333). Description: Inhibition of human recombinant JAK3 at 1 uM using Ulight-CAGAGAIETDKEYYTVKD as substrate measured after 60 mins in presence of ATP by LANCE assay relative to control. In short, it runs like this:
as §1

Series [9] has as its target Fibroblast growth factor receptor 2 (Homo sapiens) (UniProt P21802). Description: Inhibition of human recombinant FGFR2 at 1 uM using Ulight-CAGAGAIETDKEYYTVKD as substrate measured after 15 mins in presence of ATP by LANCE assay relative to control. The essentials: as §1
For series [10], the target named is Serine/threonine-protein kinase pim-2 (Homo sapiens) (UniProt Q9P1W9). Description: Inhibition of human recombinant PIM2 at 1 uM using CREBtide as substrate measured after 60 mins in presence of ATP by LANCE assay relative to control. The essentials:
as §1

A short description of series [11]: Metabolic stability in human liver microsomes assessed as parent compound remaining after 240 mins by LC-MS analysis relative to control. Type of series: ADME, Microsome. The settings on record: read-out: Stability. For orientation: Liver microsomes are a subcellular fraction often used to study metabolism.
Series [12] deals with Mitogen-activated protein kinase 14 (Homo sapiens, UniProt Q16539). As to the kind of experiment: Inhibition of human recombinant SAPK2A at 1 uM using Ulight-CFFKNIVTPRTPPPSQGK-amide as substrate measured after 30 mins in presence of ATP by LANCE assay relative to control. In short, it runs like this: as §1
Sequence of Mitogen-activated protein kinase 14 (Q16539 whole entry): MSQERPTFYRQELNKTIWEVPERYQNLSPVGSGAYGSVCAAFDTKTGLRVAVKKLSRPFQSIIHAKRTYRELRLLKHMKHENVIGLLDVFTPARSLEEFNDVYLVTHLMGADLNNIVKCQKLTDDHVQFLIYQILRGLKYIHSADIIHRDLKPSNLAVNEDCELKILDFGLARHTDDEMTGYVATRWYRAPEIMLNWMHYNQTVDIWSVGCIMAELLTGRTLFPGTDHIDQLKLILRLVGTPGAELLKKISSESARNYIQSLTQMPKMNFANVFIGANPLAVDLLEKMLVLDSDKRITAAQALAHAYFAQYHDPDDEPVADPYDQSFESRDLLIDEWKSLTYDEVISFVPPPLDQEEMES
For series [13], the target named is T1, Glycogen synthase kinase-3 beta. As to the kind of experiment: Competitive inhibition of human recombinant full length GSK3beta using YRRAAVPPSPSLSRHSSPHQ(pS)EDEEE as substrate preincubated with enzyme for 10 mins followed by substrate and 500 uM ATP addition measured after 60 mins by ADP-Glo luminescence assay. The essentials:
as §2
A general note: ADP-Glo turns the ADP formed in a reaction into a luminescent signal.

Series [14] concerns the target Serine/threonine-protein kinase PAK 4 (Homo sapiens) (UniProt O96013). As to the kind of experiment: Inhibition of human recombinant PAK4 at 1 uM using Ulight-RRRSLLE as substrate measured after 30 mins in presence of ATP by LANCE assay relative to control. In short, it runs like this: as §1
Series [15] has as its target Glycogen synthase kinase-3 alpha (Homo sapiens, UniProt P49840). Description: Inhibition of human recombinant full length GSK3alpha using YRRAAVPPSPSLSRHSSPHQ(pS)EDEEE as substrate preincubated with enzyme for 10 mins followed by substrate and 25 uM ATP addition measured after 60 mins by ADP-Glo luminescence assay. In short, it runs like this: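 Recombinant human GSK3α at 0.50 ng/µL, 25 µM ATP, 0.2 µg/µL substrate G50-58, serial compound dilutions. Kinase was preincubated with compound 10 min at rt, then run 60 min at rt after substrate/ATP addition. ADP-Glo reagent 60 min, detection reagent 30 min, luminescence read. Uninhibited-kinase and ATP/substrate-only controls were included.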

Series [16] can be described thus: Solubility of the compound in PBS buffer at pH 7.8 after 1 hr by HPLC analysis. The format is physicochemical.
For series [17], the target named is Mitogen-activated protein kinase 8 (Homo sapiens) (UniProt P45983). Description: Inhibition of human recombinant JNK1 at 1 uM using Ulight-CFFKNIVTPRTPPPSQGK-amide as substrate measured after 60 mins in presence of ATP by LANCE assay relative to control. In short, it runs like this:
as §1

The target of series [18] is MAP kinase-activated protein kinase 2 (Homo sapiens) (UniProt P49137). As to the kind of experiment: Inhibition of human recombinant MAPKAPK2 at 1 uM using CREBtide as substrate measured after 15 mins in presence of ATP by LANCE assay relative to control. The essentials:
as §1

The target of series [19] is Ephrin type-A receptor 3 (Homo sapiens) (UniProt P29320). As to the kind of experiment: Inhibition of human recombinant EPHA3 at 1 uM using Ulight-TK peptide as substrate measured after 60 mins in presence of ATP by LANCE assay relative to control. The essentials:
as §1

For series [20], the target named is Fibroblast growth factor receptor 1 (Homo sapiens) (UniProt P11362). Description: Inhibition of human recombinant FGFR at 1 uM using Ulight-CAGAGAIETDKEYYTVKD as substrate measured after 60 mins in presence of ATP by LANCE assay relative to control. In short, it runs like this: as §1
Sequence of Fibroblast growth factor receptor 1 (Homo sapiens) (P11362 22-822 limits assumed): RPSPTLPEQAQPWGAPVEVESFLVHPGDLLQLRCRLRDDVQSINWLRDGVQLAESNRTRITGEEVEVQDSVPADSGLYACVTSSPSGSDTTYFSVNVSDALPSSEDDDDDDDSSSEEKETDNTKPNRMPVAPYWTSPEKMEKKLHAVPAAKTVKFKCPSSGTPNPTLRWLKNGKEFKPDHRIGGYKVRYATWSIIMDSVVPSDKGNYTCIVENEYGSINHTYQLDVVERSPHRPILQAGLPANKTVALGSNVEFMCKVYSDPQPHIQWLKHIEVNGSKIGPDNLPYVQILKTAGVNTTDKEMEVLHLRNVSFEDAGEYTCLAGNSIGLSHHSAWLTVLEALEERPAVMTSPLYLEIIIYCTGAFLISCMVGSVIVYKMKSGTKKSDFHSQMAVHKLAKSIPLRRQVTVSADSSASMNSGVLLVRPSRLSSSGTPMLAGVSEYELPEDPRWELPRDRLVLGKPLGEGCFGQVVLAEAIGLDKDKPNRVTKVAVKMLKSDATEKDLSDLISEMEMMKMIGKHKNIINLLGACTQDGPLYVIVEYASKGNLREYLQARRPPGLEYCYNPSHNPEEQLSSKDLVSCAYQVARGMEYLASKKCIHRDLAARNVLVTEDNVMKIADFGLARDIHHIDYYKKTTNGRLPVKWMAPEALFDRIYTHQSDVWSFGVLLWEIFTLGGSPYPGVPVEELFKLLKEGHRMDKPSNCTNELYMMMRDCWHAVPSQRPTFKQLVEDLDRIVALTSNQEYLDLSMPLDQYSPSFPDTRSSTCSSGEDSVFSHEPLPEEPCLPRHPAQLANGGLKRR

Each structure is given as a SMILES string. Values after ≈ are worked out from the molar mass of the structure shown.

Sequence of Glycogen synthase kinase-3 alpha (P49840 whole entry): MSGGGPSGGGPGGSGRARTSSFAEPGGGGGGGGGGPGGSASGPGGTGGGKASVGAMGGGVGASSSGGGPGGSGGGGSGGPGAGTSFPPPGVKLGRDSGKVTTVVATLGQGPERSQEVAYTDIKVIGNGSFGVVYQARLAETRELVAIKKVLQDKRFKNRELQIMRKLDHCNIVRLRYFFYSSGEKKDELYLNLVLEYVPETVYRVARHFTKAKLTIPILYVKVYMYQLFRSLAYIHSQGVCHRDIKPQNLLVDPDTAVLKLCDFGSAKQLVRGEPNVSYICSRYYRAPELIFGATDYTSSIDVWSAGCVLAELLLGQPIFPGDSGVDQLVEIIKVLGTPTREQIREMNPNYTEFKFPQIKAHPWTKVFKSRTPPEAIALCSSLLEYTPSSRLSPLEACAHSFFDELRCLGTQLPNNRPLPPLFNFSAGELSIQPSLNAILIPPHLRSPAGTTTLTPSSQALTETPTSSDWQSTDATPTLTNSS
Sequence of Tyrosine-protein kinase JAK3 (Homo sapiens) (P52333 whole entry): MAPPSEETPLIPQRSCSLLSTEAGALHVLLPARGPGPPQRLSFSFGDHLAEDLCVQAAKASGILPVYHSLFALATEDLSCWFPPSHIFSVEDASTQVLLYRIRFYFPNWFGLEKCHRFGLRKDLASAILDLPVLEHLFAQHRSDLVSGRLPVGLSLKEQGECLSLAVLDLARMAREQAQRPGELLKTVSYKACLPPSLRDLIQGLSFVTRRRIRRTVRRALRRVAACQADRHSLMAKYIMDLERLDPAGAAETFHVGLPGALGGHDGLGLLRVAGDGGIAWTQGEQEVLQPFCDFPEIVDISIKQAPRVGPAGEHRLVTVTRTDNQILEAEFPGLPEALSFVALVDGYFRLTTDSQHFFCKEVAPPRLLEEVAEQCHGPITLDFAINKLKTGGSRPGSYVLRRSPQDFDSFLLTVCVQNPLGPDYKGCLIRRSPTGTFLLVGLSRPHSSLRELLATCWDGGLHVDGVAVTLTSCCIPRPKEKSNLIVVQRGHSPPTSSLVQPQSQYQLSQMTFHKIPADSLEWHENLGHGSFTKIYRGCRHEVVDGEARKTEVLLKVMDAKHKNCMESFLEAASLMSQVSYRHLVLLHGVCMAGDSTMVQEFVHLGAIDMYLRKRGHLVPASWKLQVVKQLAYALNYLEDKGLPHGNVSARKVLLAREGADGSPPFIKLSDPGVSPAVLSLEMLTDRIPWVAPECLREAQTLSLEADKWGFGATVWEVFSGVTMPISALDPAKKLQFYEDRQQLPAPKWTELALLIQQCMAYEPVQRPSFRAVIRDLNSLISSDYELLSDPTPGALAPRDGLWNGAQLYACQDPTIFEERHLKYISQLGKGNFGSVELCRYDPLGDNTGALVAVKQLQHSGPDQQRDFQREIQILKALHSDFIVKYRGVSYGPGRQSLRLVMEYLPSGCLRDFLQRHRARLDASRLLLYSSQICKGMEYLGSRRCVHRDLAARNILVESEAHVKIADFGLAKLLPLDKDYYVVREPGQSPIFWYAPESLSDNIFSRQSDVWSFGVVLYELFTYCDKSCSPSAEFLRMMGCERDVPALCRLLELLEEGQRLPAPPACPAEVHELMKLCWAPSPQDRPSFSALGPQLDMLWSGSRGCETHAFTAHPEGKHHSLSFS
Sequence of Mitogen-activated protein kinase 8 (Homo sapiens) (P45983 whole entry): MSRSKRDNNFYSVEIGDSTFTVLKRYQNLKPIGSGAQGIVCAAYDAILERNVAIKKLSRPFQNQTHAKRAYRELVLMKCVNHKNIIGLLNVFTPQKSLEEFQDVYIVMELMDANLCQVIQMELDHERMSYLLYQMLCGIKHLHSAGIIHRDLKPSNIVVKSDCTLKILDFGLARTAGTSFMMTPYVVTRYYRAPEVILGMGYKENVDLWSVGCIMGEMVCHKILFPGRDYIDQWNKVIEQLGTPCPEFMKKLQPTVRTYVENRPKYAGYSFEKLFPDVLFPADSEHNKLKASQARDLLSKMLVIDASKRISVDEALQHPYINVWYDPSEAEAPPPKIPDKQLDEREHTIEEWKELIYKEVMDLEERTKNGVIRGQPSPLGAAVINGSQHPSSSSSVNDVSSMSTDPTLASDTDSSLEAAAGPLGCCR
Sequence of Serine/threonine-protein kinase PAK 4 (Homo sapiens) (O96013 whole entry, looked up): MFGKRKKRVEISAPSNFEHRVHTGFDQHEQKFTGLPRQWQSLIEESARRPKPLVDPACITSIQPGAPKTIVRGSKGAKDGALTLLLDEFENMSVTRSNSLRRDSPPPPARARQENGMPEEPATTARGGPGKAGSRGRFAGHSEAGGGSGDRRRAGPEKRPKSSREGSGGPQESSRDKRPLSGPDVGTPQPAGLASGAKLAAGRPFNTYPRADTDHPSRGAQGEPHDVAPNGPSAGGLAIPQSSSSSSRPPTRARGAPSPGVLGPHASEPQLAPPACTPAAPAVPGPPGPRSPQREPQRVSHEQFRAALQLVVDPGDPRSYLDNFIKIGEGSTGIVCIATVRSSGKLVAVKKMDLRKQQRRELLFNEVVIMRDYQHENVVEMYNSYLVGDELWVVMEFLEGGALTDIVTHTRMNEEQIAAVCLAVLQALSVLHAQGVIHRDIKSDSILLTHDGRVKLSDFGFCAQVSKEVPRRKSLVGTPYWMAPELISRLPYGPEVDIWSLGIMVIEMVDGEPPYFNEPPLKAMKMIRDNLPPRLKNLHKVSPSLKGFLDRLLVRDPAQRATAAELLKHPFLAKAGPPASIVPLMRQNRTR
Sequence of Fibroblast growth factor receptor 2 (Homo sapiens) (P21802 22-821 limits assumed): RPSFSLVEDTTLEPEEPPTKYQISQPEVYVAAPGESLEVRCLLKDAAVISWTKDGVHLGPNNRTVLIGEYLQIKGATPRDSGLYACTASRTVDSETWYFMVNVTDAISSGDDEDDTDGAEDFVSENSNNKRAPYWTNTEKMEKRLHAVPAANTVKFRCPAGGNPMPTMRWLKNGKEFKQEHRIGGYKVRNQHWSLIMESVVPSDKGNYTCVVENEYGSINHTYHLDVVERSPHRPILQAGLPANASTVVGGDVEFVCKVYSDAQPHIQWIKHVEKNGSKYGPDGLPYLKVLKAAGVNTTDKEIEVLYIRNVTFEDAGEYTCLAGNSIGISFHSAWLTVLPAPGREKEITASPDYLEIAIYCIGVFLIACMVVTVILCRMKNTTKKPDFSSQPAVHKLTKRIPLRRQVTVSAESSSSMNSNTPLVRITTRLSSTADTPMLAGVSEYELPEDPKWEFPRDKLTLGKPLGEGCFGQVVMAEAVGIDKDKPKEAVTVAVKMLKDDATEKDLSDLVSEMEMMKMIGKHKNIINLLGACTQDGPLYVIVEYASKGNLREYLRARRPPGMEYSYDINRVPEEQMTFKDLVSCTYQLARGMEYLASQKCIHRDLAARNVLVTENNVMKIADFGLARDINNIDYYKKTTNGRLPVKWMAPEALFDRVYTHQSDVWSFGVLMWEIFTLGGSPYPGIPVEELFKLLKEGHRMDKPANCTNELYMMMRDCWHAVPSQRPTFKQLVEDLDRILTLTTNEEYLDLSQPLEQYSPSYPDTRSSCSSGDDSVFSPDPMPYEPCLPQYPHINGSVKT

Turning to `CCc1nc(-c2ccc(F)cc2)c(-c2ccnc(NC(=O)C3CC3)c2)[nH]1`, the inhibition – broadly, the change of the read-out against control, counted positive when it falls – in series [1] was -8.13%; in series [4], 10.9%; in series [6], 1.16%; in series [7], -2.16%; in series [8] it was 24.8%; in series [9], 74.4%. The inhibition in series [10] is -0.24%; in series [12], 93.6%; in series [14] it was 4.82%; in series [17], 78.3%; in [18], -4.86%; in [19], 76.6%. For the same molecule, the inhibition in series [20] stood at 47%. In addition, the inhibition at 10 µM on CYP2C9 amounted to 83.6%. On Cytochrome P450 2C19, the “inhibition (INH)” value is 81.7%. Further, in series [2], the concentration at 2 h amounted to 13.3 ng/g. Further, the 50% inhibitory concentration (IC50) (as a rule, the point on the concentration scale where inhibition reaches its midpoint) in series [3] was determined as 108 nM; in series [13], 492 nM; in series [15] it was 301 nM. The remaining at 20 min in series [5] stood at 93.4%. In series [11], the remaining at 4 h came to 98.3%. Further, in [16], the concentration in solution (solubility at 1 h) was 155 µg/mL (≈ 442 µM).
